Rows were chosen to be rich in hits. Some 5.4% of all compounds tested hit in one or more screens of this group.
Mdm2 MdmX PPI = inhibitors of human Mdm2/MdmX interaction | 3% of 330,000 active | O15151+Q00987 | inhibition, % at 8 µM | SaOS-2 split-luciferase Mdm2/MdmX complementation, luminescence;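 active = inhibition of at least 50% at 8 µM in the primary screen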
T cruzi repl = blocks replication of Trypanosoma cruzi; T. cruzi beta-gal in NIH3T3, luminescence, 90 h; inhibition, % (concentration not given with the values); 1.4% of 300,000 active; AID 1885;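 active = mean inhibition across valid replicates above about 55%, limit read from the data; inconclusive = mean below that limit but half or more replicates reach it; inactive = mean below it, under half of replicates reach it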;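 note: signal also drops with host cell toxicity which is not excluded here; 0% = plate median of DMSO wells and 100% = zero luminescence signal; higher percent means less beta-gal luminescence so fewer parasites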
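System – NIH/3T3 host cells with β-galactosidase reporter T. cruzi · Doses – single 50 nL compound addition per well in DMSO · Reagent – 5000 T. cruzi trypomastigotes/well · Medium – Low-serum DMEM with 2% FBS · Timing – ≥90 h infection period, 3 h prior cell attachment · Evaluation – parasite load inhibition, % · Technique – GalScreen luminescence, 60 min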
SKKanGAS inh = blocks kanamycin growth of S. pyogenes SKKanGAS strain | BacTiter-Glo, 6 h | inhibition, % at 7.5 µM | 1.3% of 300,000 active | AID 1662;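 active = mean replicate score, as percent of positive control median, at least 50; inconclusive = mean below 50 but one replicate at or above 50; inactive = mean and every replicate below 50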;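 note: strain carries kanamycin resistance gene driven by streptokinase promoter and grows in 40 µg/ml kanamycin; loss of luminescence reflects streptokinase promoter inhibition or plain growth inhibition; 0% = median of DMSO wells and 100% = positive control at its reference dose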
aSyn 5UTR inh = 5' untranslated region of α-synuclein, MLPCN primary screen; AID 1813; 0.82% of 300,000 active; inhibition, % (tested at 7.5 µM); alpha-synuclein 5'UTR reporter, inhibitor activity; in the data active = inhibition above about 60%; inconclusive = no clear call, values can overlap the other calls;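 note: H4 neuroglioblastoma cells stably carrying SNCA 5'UTR luciferase fusion; 0% = DMSO wells and 100% = positive control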
CSC inhib = cancer stem cell inhibition. cancer stem cell-like cells viability, luminescence. inhibition, % at 7.5 µM. 1.1% of 300,000 active. AID 2717; in the data active = inhibition above about 75%; inconclusive = no clear call, values can overlap the other calls; tested in HMLE shEcad cells
Mdm2-MdmX conf = confirmation of human Mdm2/MdmX interaction inhibitors; shares compounds with Mdm2 MdmX PPI; Mdm2-MdmX binding, luminescent assay; inhibition, % at 8 µM; 55% of 10,000 active; AID 489028; in the data active = inhibition above about 40%
Full FLuc ctr = inhibits full-length luciferase, flagging false Mdm2/MdmX hits. SaOS-2 full-length luciferase counterscreen, luminescence. AID 504607. shares compounds with Mdm2 MdmX PPI. inhibition, % at 8 µM. 77% of 6,200 active;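 active = mean inhibition at 8 µM reaching about 37%, which flags the compound as non-specific, limit read from the data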;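 note: p53-null SaOS-2 cells with luciferase driven by a doxycycline-inducible promoter; compound on cells about two nights before reading with doxycycline added after day one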
* hit, by the source's call; ? = inconclusive; · = no result given; + = active, no number.

SMILES	Mdm2 MdmX PPI	T cruzi repl	SKKanGAS inh	aSyn 5UTR inh	CSC inhib	Mdm2-MdmX conf	others
Cc1cccn2c(=O)nc(SCC(=O)NCc3ccc4c(c3)OCO4)nc12	12	-2	14	-21	4	·
CCCC(=O)N/C(N)=N/c1nc(C)c2cc(C)ccc2n1	31	-1	14	-31	11	·
COc1ccc(/C=N/Nc2cc(C)nc3ccc(Br)cc23)cc1	98*	59*	-9	100*	107*	25
c1ccc2c(SCc3cn4ccccc4n3)nncc2c1	-27	12	3	-70	·	·
CCOC(=O)CCNC(=O)c1ccc2nc(C3CCCCC3)oc2c1	8	0	-13	-14	8	·
COc1ccc(NS(=O)(=O)c2cccc(NC(=O)c3ccc(S(=O)(=O)N4CCCCCC4)cc3)c2)cc1	53*	-5	30	9	·	33
C=CCn1c(SCc2c(C)noc2C)nc2sc3c(c2c1=O)CCCC3	52*	1	60*	30	48	55*	Full FLuc ctr=41*
COc1ccc(C(=O)NNC2=Nc3cccc4cccc2c34)cc1	28	32	38	?	13	·
CN(CC(=O)Nc1ccc(Cl)c(C(F)(F)F)c1)C(=O)CCc1nc2ccccc2c(=O)[nH]1	54*	·	·	·	-5	24
Cc1ccc(-n2cc(CN3CCNC(=O)CC3)c(-c3ccc(F)cc3)n2)cc1	13	21	-5	2	-6	·
Cc1cccc(Nc2nnc(-c3ccc(N4CCOCC4)c([N+](=O)[O-])c3)c3ccccc23)c1	60*	52	59*	33	51	37	Full FLuc ctr=84*
O=C(Nc1ccccc1F)N1CCCC1c1cccnc1 (stereo unspecified)	-33	19	3	17	-7	·
COc1cc(CNCCc2c[nH]c3ccccc23)ccc1OCc1ccc(F)cc1	99*	53	4	19	+	59*	Full FLuc ctr=57*
Cc1cc(C)n(C(=O)/C(C#N)=N/Nc2cc(Cl)cc(Cl)c2)n1	89*	42	90*	-24	1	88*	Full FLuc ctr=51*
O=C1N/C(=N\N=C\c2cccnc2)SC1Cc1ccc(SC(F)F)cc1 (stereo unspecified)	64*	62*	93*	?	99*	72*	Full FLuc ctr=44*
Cc1cc(C)cc(NC(=O)C2CCN(S(=O)(=O)c3ccc4c(c3)NC(=O)C(C)S4)CC2)c1 (stereo unspecified)	47	31	11	7	11	·
Cc1ccc(S(=O)(=O)N2CCCC(c3nc4c(nnn4Cc4ccc5c(c4)OCCO5)c(=O)[nH]3)C2)cc1 (stereo unspecified)	34	10	29	35	4	·
COc1ccc(C=O)cc1OS(=O)(=O)c1ccc(NC(C)=O)cc1	4	-9	-19	17	11	·
O=C(NCCN1CCOCC1)c1ccc(NS(=O)(=O)c2cccc([N+](=O)[O-])c2)cc1	-10	-10	0	0	0	·
COc1ccc(-c2cn[nH]c2-c2ccc(OCC(=O)NN)cc2O)cc1	21	0	14	21	2	·
COc1cc(NC(=O)c2ccccc2F)ccc1NC(=O)c1cc2ccccc2o1	68*	3	2	-67	38	32	Full FLuc ctr=63*
CCCn1c(SCC(=O)NCC)nc2sc3c(c2c1=O)CCC3	15	8	3	25	-15	·
CCCCCCCCn1ccc(=N)cc1	55*	39	9	62*	25	61*	Full FLuc ctr=48*
O=C(NC(=S)Nc1ccc(S(=O)(=O)N2CCCCC2)cc1)c1ccc(Cl)cc1	24	·	2	·	-2	·
C=CCn1c(SCc2c(C)noc2C)nc2ccccc2c1=O	58*	-52	5	80*	?	60*	Full FLuc ctr=66*
SMILES	Mdm2 MdmX PPI	T cruzi repl	SKKanGAS inh	aSyn 5UTR inh	CSC inhib	Mdm2-MdmX conf	others
CCN(C[C@H]1N[C@@](CC)(C(=O)OC)[C@H]2C(=O)N(C)C(=O)[C@@H]12)C(=O)c1ccccc1	-48	·	·	·	·	·
O=C(Nc1ccc2c(c1)C(=O)N(c1ccccc1)C2=O)c1cccs1	50*	-6	2	-7	2	11
COc1ccc(CNC(=O)CSCc2ccccc2Cl)cc1	-12	-7	20	-62	·	·
COc1ccccc1N1CCN(CC(=O)Nc2nc(C)c(C(=O)N(C)C)s2)CC1	10	-11	1	7	-5	·
C(=N\Nc1nc(N2CCCC2)nc(N2CCCC2)n1)/c1cccnc1	-22	-7	-2	-17	13	·
Cc1nc2ncccn2c1-c1csc(Nc2ccc(O)cc2)n1	72*	-65	-10	-67	·	68*	Full FLuc ctr=66*
Oc1ccc(CN2CCc3ccccc3C2)c2cccnc12	51*	57*	83*	103*	60	78*	Full FLuc ctr=24
CC(C)COCc1ccc(O)c2ncccc12	59*	52	83*	96*	10	44*	Full FLuc ctr=52*
N/C(=N\OC(=O)C(c1ccccc1)c1ccccc1)c1ccccn1	77*	26	-17	-16	-15	28
COCCN(Cc1cc2cc(C)ccc2n2nnnc12)C(=S)Nc1ccccc1C	51*	9	2	29	-8	0
Cc1ccc(-n2c(C)cc(C(=O)CN3CCCCC3)c2C)cc1	-3	26	-3	-55	7	·
C[C@@H](CSc1ccccc1)CN1CC[C@H](O)CCC1=O	-1	-1	-2	-5	-5	·
C=C(C(=O)c1ccccc1)C(CC(=O)c1ccccc1)c1ccccc1 (stereo unspecified)	101*	24	12	37	?	99*	Full FLuc ctr=55*
O=C(C[n+]1cccc(/C=N/O)c1)N1CCCc2ccccc21	-16	-5	5	-13	10	·
COc1cccc(NC(=S)NCCC(c2ccccc2)c2ccccc2)c1	28	20	21	-1	17	·
O=C(c1ccc(Cl)cc1)N1CCc2c([nH]c3ccccc23)C1C(F)(F)F (stereo unspecified)	7	·	2	·	8	·
C=CCNC(=O)Cc1ccc(S(=O)(=O)N2CCOCC2)s1	-23	·	·	·	·	·
CCCCCNC(=O)c1cccc(S(=O)(=O)N2CC3(C)CC2CC(C)(C)C3)c1 (stereo unspecified)	26	44	10	51	8	·
Cc1ccccc1NC(=O)Nc1nnc(Cc2ccc([N+](=O)[O-])cc2)s1	67*	13	-5	41	·	10
Cc1cc(NC(=O)Nc2cccc([N+](=O)[O-])c2)no1	13	-2	1	-50	-9	·
COc1cc(OC)cc(-c2sc3ccc(OC)cc3c2C#CC(C)(C)O)c1	-15	·	·	·	-6	·
O=C(Nc1ccccc1N1CCCC1)C1CCN(C(=O)c2ccc(F)cc2)CC1	33	-5	-5	-1	-10	·
COc1ccc2[nH]c(=O)c(CN(c3ccccc3OC)S(=O)(=O)c3ccccc3)cc2c1	60*	20	-1	-69	30	38	Full FLuc ctr=89*

Screening results as filed in PubChem.
